Measured values published in ChEMBL document CHEMBL5724801, “EUbOPEN Chemogenomics Library - Multiplex” (2024).
“And” between values parts separate entries of the source, which are not always exact repeats. Equal entries are not always repeated.

System: U2OS
Experiment: Multiplex assay against U2OS
Assay type: toxicity, cell-based
Details: human
Summary of the method: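 Live cells were stained at seeding with Hoechst33342, BioTracker Green Microtubule Cytoskeleton Dye, MitoTracker Red and Annexin V Alexa Fluor 680. Following compound addition, they were imaged on a CQ1 microscope at 37°C and 5% CO2 and gated by CellPathfinder machine learning into Hoechst high-intensity objects or normal cells, with normal cells split into healthy, pyknosed or fragmented nuclei and pyknosed cells into mitotic or apoptotic. Tubulin, mitochondrial-mass and membrane-permeability phenotypes are per cents of healthy-nucleus cells.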

[1] = 12 h, 1 µM, compound concentration 1 uM
[2] = 12 h, 10 µM, compound concentration 10 uM
[3] = 24 h, 1 µM, compound concentration 1 uM
[4] = 24 h, 10 µM, compound concentration 10 uM
[5] = 48 h, 1 µM, compound concentration 1 uM
[6] = 48 h, 10 µM, compound concentration 10 uM

## O=S(=O)(c1ccccc1)c1cnc2c(N3CCNCC3)cccc2c1 [INTEPIRDINE]
[1]
  Population Apoptotic (%): 76% and 70%
  Population Fragmented Nuclei (%): 23% and 17%
  Population Healthy Nuclei (%): 68% and 71%
  Population Hoechst High Intensity Objects (%): 1% and 0%
  Population Membrane Permeable-Phenotype (%): 6% and 7%
  Population Mitochondria Different-Phenotype (%): 3% and 6%
  Population Mitotic Cells (%): 23% and 30%
  Population Normal (%): 98% and 100%
  Population Pyknosed Nuclei (%): 7% and 11%
  Population Tubulin-Different-Phenotype (%): 4% and 7%
[2]
  Population Apoptotic (%): 58% and 85%
  Population Fragmented Nuclei (%): 25% and 10%
  Population Healthy Nuclei (%): 61% and 79%
  Population Hoechst High Intensity Objects (%): 3% and 2%
  Population Membrane Permeable-Phenotype (%): 23% and 12%
  Population Mitochondria Different-Phenotype (%): 11% and 13%
  Population Mitotic Cells (%): 41% and 14%
  Population Normal (%): 96% and 97%
  Population Pyknosed Nuclei (%): 12% and 10%
  Population Tubulin-Different-Phenotype (%): 14% and 10%
  Total Cell Count: 204 and 139
[3]
  Population Apoptotic (%): 80% and 69%
  Population Fragmented Nuclei (%): 22% and 14%
  Population Healthy Nuclei (%): 67% and 73%
  Population Hoechst High Intensity Objects (%): 2% and 0%
  Population Membrane Permeable-Phenotype (%): 7% and 3%
  Population Mitochondria Different-Phenotype (%): 2% and 3%
  Population Mitotic Cells (%): 19% and 30%
  Population Normal (%): 97% and 99%
  Population Pyknosed Nuclei (%): 9% and 12%
  Population Tubulin-Different-Phenotype (%): 4% and 1%
  Total Cell Count: 319 and 108
[4]
  Population Apoptotic (%): 72% and 77%
  Population Fragmented Nuclei (%): 23% and 10%
  Population Healthy Nuclei (%): 60% and 77%
  Population Hoechst High Intensity Objects (%): 3% and 0%
  Population Membrane Permeable-Phenotype (%): 17% and 10%
  Population Mitochondria Different-Phenotype (%): 14% and 17%
  Population Mitotic Cells (%): 27% and 22%
  Population Normal (%): 96% and 99%
  Population Pyknosed Nuclei (%): 16% and 11%
  Population Tubulin-Different-Phenotype (%): 10% and 6%
  Total Cell Count: 233 and 156
[5]
  Population Apoptotic (%): 89% and 76%
  Population Fragmented Nuclei (%): 15% and 13%
  Population Healthy Nuclei (%): 70% and 68%
  Population Hoechst High Intensity Objects (%): 3%
  Population Membrane Permeable-Phenotype (%): 6% and 3%
  Population Mitochondria Different-Phenotype (%): 4% and 2%
  Population Mitotic Cells (%): 10% and 23%
  Population Normal (%): 96%
  Population Pyknosed Nuclei (%): 14% and 18%
  Population Tubulin-Different-Phenotype (%): 4% and 2%
  Total Cell Count: 416 and 148
[6]
  Population Apoptotic (%): 78% and 95%
  Population Fragmented Nuclei (%): 22% and 13%
  Population Healthy Nuclei (%): 59% and 75%
  Population Hoechst High Intensity Objects (%): 4% and 2%
  Population Membrane Permeable-Phenotype (%): 15% and 10%
  Population Mitochondria Different-Phenotype (%): 7% and 12%
  Population Normal (%): 95% and 97%
  Population Pyknosed Nuclei (%): 17% and 11%
  Population Tubulin-Different-Phenotype (%): 6% and 4%
  Total Cell Count: 302 and 201

## C=C(C)[C@H]1CN[C@H](C(=O)O)[C@H]1CC(=O)O [KAINIC ACID]
[1]
  Population Apoptotic (%): 30.91% and 58.82%
  Population Fragmented Nuclei (%): 1.23% and 1.12%
  Population Healthy Nuclei (%): 87.5% and 89.39%
  Population Hoechst High Intensity Objects (%): 0%
  Population Membrane Permeable-Phenotype (%): 1.41% and 1.88%
  Population Mitochondria Different-Phenotype (%): 0.23% and 4.38%
  Population Mitotic Cells (%): 69.09% and 41.18%
  Population Normal (%): 100%
  Population Pyknosed Nuclei (%): 11.27% and 9.5%
  Population Tubulin-Different-Phenotype (%): 0.7% and 0.62%
  Total Cell Count: 488 and 179
[2]
  Population Apoptotic (%): 57.14% and 30.77%
  Population Fragmented Nuclei (%): 0.95% and 4.3%
  Population Healthy Nuclei (%): 89.13% and 81.72%
  Population Hoechst High Intensity Objects (%): 0%
  Population Membrane Permeable-Phenotype (%): 0.27% and 3.29%
  Population Mitochondria Different-Phenotype (%): 0.27% and 4.61%
  Population Mitotic Cells (%): 42.86% and 69.23%
  Population Normal (%): 100%
  Population Pyknosed Nuclei (%): 9.93% and 13.98%
  Population Tubulin-Different-Phenotype (%): 0.53% and 0%
  Total Cell Count: 423 and 186
[3]
  Population Apoptotic (%): 37.88% and 41.38%
  Population Fragmented Nuclei (%): 1.93% and 1.32%
  Population Healthy Nuclei (%): 88.3% and 85.96%
  Population Hoechst High Intensity Objects (%): 0%
  Population Membrane Permeable-Phenotype (%): 0.84% and 3.06%
  Population Mitochondria Different-Phenotype (%): 0.17% and 5.61%
  Population Mitotic Cells (%): 62.12% and 58.62%
  Population Normal (%): 100%
  Population Pyknosed Nuclei (%): 9.78% and 12.72%
  Population Tubulin-Different-Phenotype (%): 0.5% and 0.51%
  Total Cell Count: 675 and 228
[4]
  Population Apoptotic (%): 43.86% and 44.44%
  Population Fragmented Nuclei (%): 0.5% and 1.63%
  Population Healthy Nuclei (%): 90.02% and 91.02%
  Population Hoechst High Intensity Objects (%): 0%
  Population Membrane Permeable-Phenotype (%): 0.37% and 1.79%
  Population Mitochondria Different-Phenotype (%): 0% and 2.69%
  Population Mitotic Cells (%): 56.14% and 55.56%
  Population Normal (%): 100%
  Population Pyknosed Nuclei (%): 9.48% and 7.35%
  Population Tubulin-Different-Phenotype (%): 0.92% and 0.9%
  Total Cell Count: 601 and 245
[5]
  Population Apoptotic (%): 36.05% and 33.33%
  Population Fragmented Nuclei (%): 2.72% and 1.63%
  Population Healthy Nuclei (%): 90.38% and 86.14%
  Population Hoechst High Intensity Objects (%): 0%
  Population Membrane Permeable-Phenotype (%): 0.98% and 1.89%
  Population Mitochondria Different-Phenotype (%): 0.44% and 1.89%
  Population Mitotic Cells (%): 63.95% and 66.67%
  Population Normal (%): 100%
  Population Pyknosed Nuclei (%): 6.89% and 12.23%
  Population Tubulin-Different-Phenotype (%): 0.62% and 0.95%
[6]
  Population Apoptotic (%): 44.57% and 57.89%
  Population Fragmented Nuclei (%): 3.7% and 0.47%
  Population Healthy Nuclei (%): 88.18% and 90.59%
  Population Hoechst High Intensity Objects (%): 0%
  Population Membrane Permeable-Phenotype (%): 0.8% and 2.08%
  Population Mitochondria Different-Phenotype (%): 0.2% and 2.08%
  Population Mitotic Cells (%): 55.43% and 42.11%
  Population Normal (%): 100%
  Population Pyknosed Nuclei (%): 8.11% and 8.94%
  Population Tubulin-Different-Phenotype (%): 0.7% and 1.3%
  Total Cell Count: 1134 and 425
